Laboratory results taken from ChEMBL document CHEMBL1143072, “Nitric oxide production inhibitory activity of flavonoids contained in trunk exudates of Dalbergia sissoo” (J Nat Prod, 2008).

Experiments:
J774.1 = test: Inhibition of nitric oxide production in LPS induced mouse J774.1 cells; assay type: functional, cell-based
Summary of the method: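 J774.1 cells are grown in DMEM with 10% FCS, penicillin and streptomycin. Adherent cells are plated at 1 × 10^5 cells/well and left 6 h at 37 °C in 5% CO2. Fresh medium with LPS 1 µg/mL and the compound at a range of concentrations is added for 24 h. Nitrite in the supernatant is measured with Griess reagent (10 min, room temperature, A550), with medium blank subtracted. % inhibition is taken against LPS-only wells. L-NMMA is the positive control.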

[1] = Cytotoxicity against LPS induced mouse J774.1 cells by MTT assay; assay type: cell-based
Summary of the method: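 LPS-stimulated J774.1 cells from the NO assay (1 × 10^5 cells/well, 24 h with LPS 1 µg/mL plus compound). After the supernatant is taken off, cells get fresh medium with MTT 2 mg/mL for 3 h at 37 °C in 5% CO2. Formazan is dissolved in DMSO and absorbance is read at 550 nm.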

[2] = Inhibition of NO production in LPS induced mouse J774.1 cells by Griess assay

Structure (SMILES) | IC50 (J774.1) [µM] | Activity [1] [µM] | IC50 [2] [µM]
C=C[C@H](C1=CC(=O)C=CC1=O)c1ccccc1 | 39.7 | – | –
COC1=CC(O)(C/C=C/c2ccccc2)C(OC)=CC1=O (configuration not stated) | 6.22 | – | –
C=C[C@@H](c1ccccc1)c1cc(O)ccc1O | 31.6 | – | –
C=CC(c1ccccc1)C1(O)C(=O)C=C(OC)C(=O)C1O (configuration not stated) | 3.19 | > 100 | –
C=C[C@H](C1=CC(=O)C(OC)=CC1=O)c1ccccc1 | 38.8 | – | –
C=C[C@H](C1=CC(=O)C(OC)=CC1=O)c1ccc(O)cc1 | 11.5 | > 100 | –
CNC(=N)NCCC[C@H](N)C(=O)O [TILARGININE] | 31.6 | – | 27.1
COc1ccc(C(=O)/C=C/c2ccccc2)c(O)c1 | 5.4 | > 25 | –
